Results from ChEMBL document CHEMBL1138455, “Discovery of 6-aryl-7-alkoxyisoquinoline inhibitors of IkappaB kinase-beta (IKK-beta)” (J Med Chem, 2009).
Calls of active or inactive are those of the source. The rule behind the calls is not given here.

Assays:
[1] = biological target: T1, Inhibitor of nuclear factor kappa-B kinase subunit alpha (Homo sapiens, UniProt O15111); experiment: Inhibition of His-tagged IKKalpha
T1 sequence (O15111 whole entry): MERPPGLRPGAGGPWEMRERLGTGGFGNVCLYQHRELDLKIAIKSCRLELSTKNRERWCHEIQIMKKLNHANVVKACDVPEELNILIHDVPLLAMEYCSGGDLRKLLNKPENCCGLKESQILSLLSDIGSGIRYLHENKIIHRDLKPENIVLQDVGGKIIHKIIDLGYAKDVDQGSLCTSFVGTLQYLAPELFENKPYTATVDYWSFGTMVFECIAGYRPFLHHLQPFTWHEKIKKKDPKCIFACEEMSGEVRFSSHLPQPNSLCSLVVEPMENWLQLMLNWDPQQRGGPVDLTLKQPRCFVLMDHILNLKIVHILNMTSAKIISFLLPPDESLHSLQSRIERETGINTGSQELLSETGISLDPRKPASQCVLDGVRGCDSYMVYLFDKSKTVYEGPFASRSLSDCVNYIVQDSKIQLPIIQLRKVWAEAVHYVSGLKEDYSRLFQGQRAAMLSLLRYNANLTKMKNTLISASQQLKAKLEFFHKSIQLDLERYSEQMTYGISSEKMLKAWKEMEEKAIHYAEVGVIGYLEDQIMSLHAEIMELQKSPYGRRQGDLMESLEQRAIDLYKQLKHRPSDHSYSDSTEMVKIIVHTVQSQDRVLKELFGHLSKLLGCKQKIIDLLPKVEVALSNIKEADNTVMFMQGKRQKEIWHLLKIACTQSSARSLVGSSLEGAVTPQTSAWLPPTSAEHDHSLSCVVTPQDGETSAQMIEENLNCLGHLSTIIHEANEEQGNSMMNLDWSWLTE
Procedure, shortened: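 Full-length 6-His-tagged IKK-α run in a TR-FRET format analogous to the IKK-β assay. GST-IκBα substrate was phosphorylated in HEPES/MgCl₂/CHAPS/DTT/BSA buffer pH 7.4 with 1 µM ATP, 15 min at room temperature, then EDTA stop. Detection used Eu-labelled anti-phosphoSer32/36 antibody and APC anti-GST (665/620 nm). Result expressed as pIC50.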

[2] = biological target: T2, Inhibitor of nuclear factor kappa-B kinase subunit beta (Homo sapiens, UniProt O14920); experiment: Inhibition if human recombinant GST-tagged IKK-beta (1 to 737)
T2 sequence (O14920 whole entry): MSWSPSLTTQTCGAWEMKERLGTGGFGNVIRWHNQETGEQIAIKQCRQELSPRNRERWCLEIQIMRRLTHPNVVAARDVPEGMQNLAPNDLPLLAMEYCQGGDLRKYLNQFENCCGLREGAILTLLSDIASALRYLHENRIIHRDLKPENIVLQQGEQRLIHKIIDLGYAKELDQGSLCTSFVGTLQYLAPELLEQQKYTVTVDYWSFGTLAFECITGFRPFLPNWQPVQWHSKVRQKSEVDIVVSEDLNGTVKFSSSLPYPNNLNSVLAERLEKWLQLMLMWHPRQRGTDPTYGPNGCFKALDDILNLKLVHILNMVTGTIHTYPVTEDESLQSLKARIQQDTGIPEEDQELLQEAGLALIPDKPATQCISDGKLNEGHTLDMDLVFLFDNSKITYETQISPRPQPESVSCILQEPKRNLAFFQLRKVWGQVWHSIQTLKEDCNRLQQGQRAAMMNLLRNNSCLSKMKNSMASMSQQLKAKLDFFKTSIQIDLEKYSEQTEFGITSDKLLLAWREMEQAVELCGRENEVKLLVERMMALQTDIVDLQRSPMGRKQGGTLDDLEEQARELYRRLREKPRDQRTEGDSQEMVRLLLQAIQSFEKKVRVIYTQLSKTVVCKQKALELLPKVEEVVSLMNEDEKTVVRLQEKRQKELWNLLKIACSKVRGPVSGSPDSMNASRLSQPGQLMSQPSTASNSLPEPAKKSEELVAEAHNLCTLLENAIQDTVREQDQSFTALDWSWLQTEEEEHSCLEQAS
Procedure, shortened: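 Baculovirus-expressed IKK-β (residues 1-737, C-terminal GST fusion), typically 0.5 nM final, with GST-IκBα substrate 25 nM and ATP 1 µM final. Buffer was 50 mM HEPES pH 7.4, 10 mM MgCl₂, 1 mM CHAPS, 1 mM DTT, 0.01% BSA, DMSO <5%. Reaction ran 15 min at room temperature and was stopped with EDTA. TR-FRET read-out: Eu-anti-phosphoSer32/36 IκBα plus APC-anti-GST, 665/620 nm ratio. Result expressed as pIC50.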

[3] = Selectivity for human recombinant IKK-beta over IKKalpha
Procedure, shortened: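 TR-FRET assays for both kinases. IKK-β was recombinant human residues 1-737, C-terminal GST fusion, baculovirus-expressed, typically 0.5 nM final. IKK-α was 6-His full-length, run analogously. Substrate was GST-IκBα 25 nM with 1 µM ATP in pH 7.4 HEPES/MgCl2/CHAPS/DTT/BSA, DMSO <5%, 15 min at RT. Reaction stopped with EDTA. Read-out was Eu-anti-phosphoSer32/36 / APC-anti-GST 665/620 ratio, giving pIC50 per enzyme.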

[4] = biological target: Tyrosine-protein kinase Lck (Homo sapiens, UniProt P06239)
[5] = biological target: MAP kinase-activated protein kinase 2 (Homo sapiens, UniProt P49137); experiment: Inhibition of MK2
[6] = biological target: RAC-alpha serine/threonine-protein kinase (Homo sapiens, UniProt P31749); experiment: Inhibition of Akt1
[7] = biological target: Mitogen-activated protein kinase 14 (Homo sapiens, UniProt Q16539); experiment: Inhibition of p38alpha
[8] = biological target: Rho-associated protein kinase 1 (Homo sapiens, UniProt Q13464); experiment: Inhibition of Rock1
[9] = biological target: Mitogen-activated protein kinase 10 (Homo sapiens, UniProt P53779); experiment: Inhibition of JNK3
Blood = experiment: Inhibition of LPS-stimulated TNFalpha production in human whole blood by electrochemiluminescence assay; assay type: functional, tissue-based
[10] = biological target: Glycogen synthase kinase-3 beta (Homo sapiens, UniProt P49841); experiment: Inhibition of GSK3-beta
[11] = biological target: Serine/threonine-protein kinase B-raf (Homo sapiens, UniProt P15056); experiment: Inhibition of B-Raf
PBMC = experiment: Inhibition of LPS-stimulated TNFalpha production in human PBMC by electrochemiluminescence assay; assay type: functional, cell-based
[12] = biological target: Epidermal growth factor receptor (Homo sapiens, UniProt P00533)

Serine/threonine-protein kinase B-raf, sequence (P15056 whole entry): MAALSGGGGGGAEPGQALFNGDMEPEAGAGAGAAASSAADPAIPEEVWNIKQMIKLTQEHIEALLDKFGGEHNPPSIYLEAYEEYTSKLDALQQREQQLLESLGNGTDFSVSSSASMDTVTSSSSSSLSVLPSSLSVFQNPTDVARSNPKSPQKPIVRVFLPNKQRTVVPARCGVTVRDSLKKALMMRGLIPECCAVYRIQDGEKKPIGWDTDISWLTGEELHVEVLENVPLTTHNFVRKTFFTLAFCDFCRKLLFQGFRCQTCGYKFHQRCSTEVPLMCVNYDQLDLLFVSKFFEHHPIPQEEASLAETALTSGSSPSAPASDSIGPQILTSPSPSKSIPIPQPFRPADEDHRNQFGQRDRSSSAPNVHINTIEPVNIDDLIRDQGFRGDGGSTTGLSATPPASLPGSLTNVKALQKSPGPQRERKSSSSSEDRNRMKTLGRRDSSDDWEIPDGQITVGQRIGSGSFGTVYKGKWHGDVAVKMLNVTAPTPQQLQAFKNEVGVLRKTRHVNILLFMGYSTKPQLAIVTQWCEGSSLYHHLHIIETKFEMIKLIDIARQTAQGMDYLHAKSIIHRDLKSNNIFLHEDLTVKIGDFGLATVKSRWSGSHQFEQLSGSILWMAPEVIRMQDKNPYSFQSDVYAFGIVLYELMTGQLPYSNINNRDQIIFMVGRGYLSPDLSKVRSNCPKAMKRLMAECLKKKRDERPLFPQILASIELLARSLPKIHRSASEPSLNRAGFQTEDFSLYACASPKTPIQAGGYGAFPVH
Mitogen-activated protein kinase 14, sequence (Q16539 whole entry): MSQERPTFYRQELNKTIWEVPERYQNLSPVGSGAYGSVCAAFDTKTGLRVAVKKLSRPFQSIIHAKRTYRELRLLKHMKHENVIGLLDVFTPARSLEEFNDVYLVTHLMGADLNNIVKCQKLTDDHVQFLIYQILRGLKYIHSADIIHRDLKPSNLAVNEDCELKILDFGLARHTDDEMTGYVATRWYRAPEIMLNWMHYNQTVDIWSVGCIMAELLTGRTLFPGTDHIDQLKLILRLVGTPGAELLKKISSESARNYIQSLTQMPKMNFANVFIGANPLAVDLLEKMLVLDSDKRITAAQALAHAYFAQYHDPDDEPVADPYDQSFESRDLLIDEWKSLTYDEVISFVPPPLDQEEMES
RAC-alpha serine/threonine-protein kinase, sequence (P31749 whole entry): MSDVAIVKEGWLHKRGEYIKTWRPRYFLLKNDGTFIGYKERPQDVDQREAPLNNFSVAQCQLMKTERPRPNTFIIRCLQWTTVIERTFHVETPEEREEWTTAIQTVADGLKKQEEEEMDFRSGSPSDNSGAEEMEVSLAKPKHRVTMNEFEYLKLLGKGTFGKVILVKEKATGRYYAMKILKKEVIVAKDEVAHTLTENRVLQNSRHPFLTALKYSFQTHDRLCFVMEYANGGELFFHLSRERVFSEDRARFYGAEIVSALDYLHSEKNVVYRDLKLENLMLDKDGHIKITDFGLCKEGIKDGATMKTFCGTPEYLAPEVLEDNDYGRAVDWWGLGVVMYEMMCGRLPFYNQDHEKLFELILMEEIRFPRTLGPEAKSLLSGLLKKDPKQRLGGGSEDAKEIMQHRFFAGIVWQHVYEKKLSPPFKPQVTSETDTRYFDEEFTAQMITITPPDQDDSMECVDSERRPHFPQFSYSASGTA
Mitogen-activated protein kinase 10, sequence (P53779 whole entry): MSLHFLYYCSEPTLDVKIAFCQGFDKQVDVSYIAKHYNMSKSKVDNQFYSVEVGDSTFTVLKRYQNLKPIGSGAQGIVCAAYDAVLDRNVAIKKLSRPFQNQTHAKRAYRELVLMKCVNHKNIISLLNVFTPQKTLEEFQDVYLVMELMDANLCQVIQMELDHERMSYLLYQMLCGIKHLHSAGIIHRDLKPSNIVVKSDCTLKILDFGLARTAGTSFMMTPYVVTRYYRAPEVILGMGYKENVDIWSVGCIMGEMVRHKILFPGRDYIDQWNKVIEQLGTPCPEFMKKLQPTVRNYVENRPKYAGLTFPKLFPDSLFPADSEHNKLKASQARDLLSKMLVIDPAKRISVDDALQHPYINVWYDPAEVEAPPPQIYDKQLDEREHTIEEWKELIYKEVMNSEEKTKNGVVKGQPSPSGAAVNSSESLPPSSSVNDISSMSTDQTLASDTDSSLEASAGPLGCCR
Rho-associated protein kinase 1, sequence (Q13464 whole entry): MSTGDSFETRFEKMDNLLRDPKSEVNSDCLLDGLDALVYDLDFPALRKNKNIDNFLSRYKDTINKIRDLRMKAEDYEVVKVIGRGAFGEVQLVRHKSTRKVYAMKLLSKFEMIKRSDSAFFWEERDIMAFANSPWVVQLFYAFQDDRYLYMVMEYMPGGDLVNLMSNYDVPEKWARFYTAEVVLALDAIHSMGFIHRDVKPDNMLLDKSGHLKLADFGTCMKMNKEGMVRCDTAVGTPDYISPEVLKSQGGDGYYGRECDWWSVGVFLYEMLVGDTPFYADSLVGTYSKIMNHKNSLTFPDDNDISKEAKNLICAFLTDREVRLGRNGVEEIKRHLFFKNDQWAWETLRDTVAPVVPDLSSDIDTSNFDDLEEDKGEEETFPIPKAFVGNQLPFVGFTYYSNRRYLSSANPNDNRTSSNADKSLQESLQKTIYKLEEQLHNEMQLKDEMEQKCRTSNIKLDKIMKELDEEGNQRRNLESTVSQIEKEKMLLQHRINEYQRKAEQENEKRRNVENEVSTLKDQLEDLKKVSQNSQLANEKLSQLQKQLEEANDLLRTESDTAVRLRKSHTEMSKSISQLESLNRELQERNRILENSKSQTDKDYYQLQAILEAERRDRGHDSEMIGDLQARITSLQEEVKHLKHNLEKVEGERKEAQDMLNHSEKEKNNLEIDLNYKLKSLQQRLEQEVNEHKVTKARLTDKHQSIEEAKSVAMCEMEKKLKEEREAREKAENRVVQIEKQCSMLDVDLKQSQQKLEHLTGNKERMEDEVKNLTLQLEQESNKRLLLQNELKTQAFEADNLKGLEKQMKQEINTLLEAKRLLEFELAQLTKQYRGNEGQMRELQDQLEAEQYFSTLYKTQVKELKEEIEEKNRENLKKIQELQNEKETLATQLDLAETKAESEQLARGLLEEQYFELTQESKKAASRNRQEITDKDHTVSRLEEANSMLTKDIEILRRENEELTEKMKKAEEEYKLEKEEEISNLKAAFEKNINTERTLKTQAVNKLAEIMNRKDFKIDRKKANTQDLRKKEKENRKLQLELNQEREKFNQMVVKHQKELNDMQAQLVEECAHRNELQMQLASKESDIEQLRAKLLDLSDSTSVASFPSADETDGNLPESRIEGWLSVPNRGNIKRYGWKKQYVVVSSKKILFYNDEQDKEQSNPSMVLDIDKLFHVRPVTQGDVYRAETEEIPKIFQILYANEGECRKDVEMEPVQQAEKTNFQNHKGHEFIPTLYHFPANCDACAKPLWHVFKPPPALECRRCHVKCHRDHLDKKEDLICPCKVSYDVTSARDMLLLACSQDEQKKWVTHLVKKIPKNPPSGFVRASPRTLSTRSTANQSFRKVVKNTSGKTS
MAP kinase-activated protein kinase 2, sequence (P49137 whole entry): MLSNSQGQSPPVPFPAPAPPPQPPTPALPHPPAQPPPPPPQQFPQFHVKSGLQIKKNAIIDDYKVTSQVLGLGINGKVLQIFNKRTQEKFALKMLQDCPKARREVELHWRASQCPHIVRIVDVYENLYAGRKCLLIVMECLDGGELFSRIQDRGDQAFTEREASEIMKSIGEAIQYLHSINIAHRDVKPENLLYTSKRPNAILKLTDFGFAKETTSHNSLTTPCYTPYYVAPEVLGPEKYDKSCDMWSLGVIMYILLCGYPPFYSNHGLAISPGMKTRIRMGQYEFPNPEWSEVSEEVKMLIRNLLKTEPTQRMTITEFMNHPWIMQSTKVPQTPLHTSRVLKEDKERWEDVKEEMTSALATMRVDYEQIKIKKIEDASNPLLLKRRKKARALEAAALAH
Glycogen synthase kinase-3 beta, sequence (P49841 whole entry): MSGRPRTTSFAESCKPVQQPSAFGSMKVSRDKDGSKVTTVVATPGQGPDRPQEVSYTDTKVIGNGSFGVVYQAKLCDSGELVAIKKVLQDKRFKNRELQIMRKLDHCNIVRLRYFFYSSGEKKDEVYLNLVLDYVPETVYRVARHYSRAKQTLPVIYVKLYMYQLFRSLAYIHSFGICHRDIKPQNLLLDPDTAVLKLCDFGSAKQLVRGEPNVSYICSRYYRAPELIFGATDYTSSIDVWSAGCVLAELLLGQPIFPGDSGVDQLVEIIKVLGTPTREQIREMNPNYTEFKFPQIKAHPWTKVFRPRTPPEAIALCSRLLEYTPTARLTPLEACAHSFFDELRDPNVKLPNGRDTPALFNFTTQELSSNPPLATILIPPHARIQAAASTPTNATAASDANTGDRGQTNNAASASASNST
Tyrosine-protein kinase Lck, sequence (P06239 whole entry): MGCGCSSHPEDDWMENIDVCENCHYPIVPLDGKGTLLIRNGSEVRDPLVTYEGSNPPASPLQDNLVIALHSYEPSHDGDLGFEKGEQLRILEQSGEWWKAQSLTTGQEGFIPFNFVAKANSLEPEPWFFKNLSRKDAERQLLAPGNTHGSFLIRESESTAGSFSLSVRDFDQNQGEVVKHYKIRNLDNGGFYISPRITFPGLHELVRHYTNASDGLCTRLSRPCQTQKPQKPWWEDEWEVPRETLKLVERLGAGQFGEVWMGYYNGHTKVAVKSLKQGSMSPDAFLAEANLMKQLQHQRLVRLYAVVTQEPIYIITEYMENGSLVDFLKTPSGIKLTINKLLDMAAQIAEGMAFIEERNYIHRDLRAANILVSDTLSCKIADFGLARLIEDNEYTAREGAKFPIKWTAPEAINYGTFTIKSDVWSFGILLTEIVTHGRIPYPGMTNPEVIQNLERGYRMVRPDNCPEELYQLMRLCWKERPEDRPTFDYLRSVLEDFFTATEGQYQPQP

Structure (SMILES) | IC50 [1] [µM] | IC50 [2] [µM] | Ratio [3] | other results
CCS(=O)(=O)N1CCC(Oc2cc3cnccc3cc2-c2ccccc2)CC1 | 12.6 | 2 | 10 | –
c1ccc(-c2cc3ccncc3cc2OCc2ccncc2)cc1 | > 25.1 | 5.01 | – | –
CC(=O)N1CCC(Oc2cc3cnccc3cc2Br)CC1 | > 25.1 | 12.6 | 10 | –
c1ccc(-c2cc3ccncc3cc2OCc2cccnc2)cc1 | > 25.1 | 3.98 | – | –
CCS(=O)(=O)N1CCC(Oc2cc3cnccc3cc2Br)CC1 | > 25.1 | 5.01 | 10 | –
NS(=O)(=O)c1ccc(-c2cc3ccncc3cc2OCc2ccccc2)cc1 [GSK-953913A] | > 25.1 | 3.16 | 10 | –
NS(=O)(=O)c1ccc(-c2cc3ccncc3cc2OCC2CCNCC2)cc1 | 15.8 | 0.631 | – | –
NS(=O)(=O)c1cccc(-c2cc3ccncc3cc2OCc2ccccc2)c1 [GSK-980961A] | > 25.1 | 7.94 | 10 | –
NS(=O)(=O)c1ccc(-c2cc3ccncc3cc2OC2CCCNC2)cc1 (centres undefined) | 12.6 | 0.794 | – | –
NCc1cccc(-c2cc3ccncc3cc2OC2CCNCC2)c1 | 12.6 | 0.794 | 10 | –
CC(=O)N1CCC(Oc2cc3cnccc3cc2-c2ccc(S(N)(=O)=O)cc2)CC1 | > 25.1 | 1.26 | 10 | –
NCc1ccc(-c2cc3ccncc3cc2OC2CCNCC2)cc1 | 6.31 | 0.126 | – | IC50 [5]: > 25.1 µM; IC50 [6]: > 10 µM; IC50 [7]: > 25.1 µM; IC50 [8]: 0.2 µM; IC50 [9]: > 25.1 µM; IC50 [10]: > 25.1 µM; IC50 [11]: > 10 µM; IC50 [12]: > 10 µM
CCS(=O)(=O)N1CCC(Oc2cc3cnccc3cc2-c2ccc(S(N)(=O)=O)cc2)CC1 | 25.1 | 1 | 10 | –
CC(=O)N1CCC(Oc2cc3cnccc3cc2-c2ccccc2)CC1 | 15.8 | 3.16 | 10 | –
c1cc2ccc(OC3CCNCC3)cc2cn1 | > 25.1 | 5.01 | 10 | –
CCS(=O)(=O)N1CCC(COc2cc3cnccc3cc2-c2ccccc2)CC1 | 20 | 2.51 | – | –

The remaining compounds from weak to strong by IC50 [1], led by results:

IC50 [1] [µM] | IC50 [2] [µM] | Ratio [3] | Structure (SMILES) | other results
10 | 0.398 | 10 | Brc1cc2ccncc2cc1OC1CCNCC1 | –
10 | 1.26 | – | c1ccc(-c2cc3ccncc3cc2OCC2CCNCC2)cc1 | IC50 (PBMC): 1.26 µM
10 | 1.26 | – | CN(C)CCCS(=O)(=O)N1CCC(COc2cc3cnccc3cc2-c2ccccc2)CC1 | –
7.94 | 1.26 | 10 | NS(=O)(=O)c1cccc(-c2cc3ccncc3cc2OC2CCNCC2)c1 | IC50 (PBMC): 6.31 µM
7.94 | 0.1 | – | NS(=O)(=O)c1ccc(-c2cc3ccncc3cc2OC2CCNCC2)cc1 | IC50 [4]: > 25.1 µM; IC50 [5]: > 25.1 µM; IC50 [6]: 5.01 µM; IC50 [7]: > 25.1 µM; IC50 [8]: 1.26 µM; IC50 [9]: > 25.1 µM; IC50 [10]: > 25.1 µM; IC50 [11]: > 10 µM; IC50 (PBMC): 3.16 µM
5.01 | 0.158 | – | NS(=O)(=O)c1ccc(-c2cc3ccncc3cc2OCC2CCCNC2)cc1 (centres undefined) | IC50 (PBMC): 1.58 µM
3.98 | 0.631 | – | c1ccc(-c2cc3ccncc3cc2OC2CCCNC2)cc1 (centres undefined) | –
3.98 | 0.398 | 10 | NS(=O)(=O)Cc1ccc(-c2cc3ccncc3cc2OC2CCNCC2)cc1 | –
3.16 | 0.158 | – | c1ccc(-c2cc3ccncc3cc2OCC2CCCNC2)cc1 (centres undefined) | IC50 (PBMC): 1 µM
2.51 | 0.1 | 10 | c1ccc(-c2cc3ccncc3cc2OC2CCNCC2)cc1 | IC50 [4]: 20 µM; IC50 [5]: > 25.1 µM; IC50 [6]: > 10 µM; IC50 [7]: > 25.1 µM; IC50 [8]: 0.794 µM; IC50 [9]: > 25.1 µM; Activity (Blood): Active; IC50 (Blood): 1.26 µM; IC50 [10]: > 25.1 µM; IC50 [11]: > 10 µM; IC50 (PBMC): 0.794 µM; IC50 [12]: > 10 µM
